Publication PMC7594318 (ACS Omega, 2020)
Read-outs that look alike come from different tables or passages of the source.

How the values were obtained:
Type in all cases: cell-based
[1] = tested on: human promyelocytic leukemia HL-60 cells; assay: WST-8 cytotoxicity assay, HL-60 cells; conditions: read-out: IC50 (μM) HL-60
Procedure, shortened: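 HL-60 promyelocytic leukemia cells, grown in RPMI 1640 + 10% FBS at 37 °C, 5% CO2, plated at 5000 cells/well with various concentrations for 72 h (DMSO 0.1–0.2% v/v). CCK-8 (WST-8) reagent added for 2 h at 37 °C, absorbance read at 450 nm. Growth is taken as the sample/control absorbance ratio. IC50 is the mean ± SD of triplicate experiments. SN-38 positive control.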

[2] = tested on: human lung adenocarcinoma A549 cells; assay: WST-8 cytotoxicity assay, A549 cells; conditions: for IC50: read-out: IC50 (μM) A549; for SI (selectivity index): IC50 against normal MRC-5 cells divided by IC50 against A549 cells
Procedure, shortened: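 Human lung adenocarcinoma A549 cells, kept in DMEM + 10% FBS at 37 °C, 5% CO2, seeded at 2000 cells/well, preincubated 24 h, then exposed to various concentrations for 72 h (DMSO 0.1–0.2% v/v). WST-8 (CCK-8) reagent 2 h at 37 °C, A450. Growth is sample/control absorbance. IC50 is mean ± SD of triplicates. SN-38 positive control. SI = MRC-5 IC50 / A549 IC50.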

[3] = tested on: human normal lung fibroblast MRC-5 cells; assay: WST-8 cytotoxicity assay, normal MRC-5 cells; conditions: read-out: IC50 (μM) MRC-5
Procedure, shortened: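 Normal lung fibroblast MRC-5 cells in α-MEM without ribonucleosides/deoxyribonucleosides + 10% FBS. Seeded at 2000 cells/well, preincubated 24 h, then treated with various concentrations for 72 h (DMSO 0.1–0.2% v/v). WST-8 (CCK-8) reagent 2 h at 37 °C, A450. Growth is the ratio of sample to control absorbance. IC50 is the mean ± SD of triplicates. SN-38 positive control.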

[4] = Table 3, WST-8, 72 h, mean ± SD of triplicate experiments
[5] = Table 4, WST-8, 72 h, mean ± SD of triplicate experiments

Row | SMILES | IC50 ([1]; Homo sapiens, HL-60, 72 h) | IC50 ([2]; Homo sapiens, A549, 72 h) | SI (selectivity index) ([2]; Table 3) | IC50 ([3]; Homo sapiens, MRC5, 72 h) | SI (selectivity index) ([2]; Table 4) | IC50 [1, 4] | IC50 [1, 5] | IC50 [2, 4] | IC50 [2, 5] | IC50 [3, 4] | IC50 [3, 5]
1 | Cn1c2cccc(=O)c-2nc2ccccc21 [1a, pyocyanin] | 5.82 ± 0.133 µM | 5.52 ± 0.28 µM | 3.95 | 21.8 ± 2.55 µM |  |  |  |  |  |  | 
2 | Cn1c2ccc(Br)c(=O)c-2nc2ccccc21 [1b, 2-Bromo-5-methylphenazin-1(5H)-one] | 3.07 ± 0.08 µM | 2.59 ± 0.056 µM | 1.30 | 3.36 ± 0.204 µM |  |  |  |  |  |  | 
3 | CC(C)=CCn1c2ccc(Cl)c(=O)c-2nc2ccccc21 [3c, 2-Chloro-5-(3-methylbut-2-en-1-yl)phenazin-1(5H)-one] | 2.2 ± 0.07 µM | 0.66 ± 0.016 µM |  | 0.66 ± 0.041 µM | 1.00 |  |  |  |  |  | 
4 | CCc1c2c(nc3ccc(O)cc13)-c1cc3c(c(=O)n1C2)COC(=O)[C@]3(O)CC [SN-38, reference compound] |  |  |  |  |  | < 0.05 µM | 0.056 ± 0.002 µM | 0.038 ± 0.003 µM | 0.052 ± 0.003 µM | < 0.1 µM | 0.092 ± 0.001 µM
